Experimental data from ChEMBL document CHEMBL2375276, “Antibacterial oxazolidinone analogues having a N-hydroxyacetyl-substituted seven-membered [1,2,5]triazepane or [1,2,5]oxadiazepane C-ring unit” (Eur J Med Chem, 2013).
Values after ≈ are worked out from the molar mass of the structure shown.

What was measured:
Type in all cases: functional
Staphylococcus aureus [1] = test: Antibacterial activity against methicillin-resistant Staphylococcus aureus SR3637 infected in JCL/ICR mouse systemic infection model assessed as mortality administered as iv measured over 7 days; settings: 168 h
In short: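 Five-week-old male JCL/ICR mice (20–25 g), five per group. Infected intraperitoneally with 0.5 or 1.0 mL bacterial suspension (about 100× LD50). Intravenous dosing 1 h post-infection. Mortality followed 7 days; ED50 with 95% confidence limits by logit method.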

Haemophilus influenzae [2] = test: Antibacterial activity against Haemophilus influenzae SR27914 clinical isolate assessed as growth inhibition by CLSI broth microdilution method
In short: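 MIC by CLSI broth microdilution using Haemophilus test medium.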

Streptococcus pneumoniae [3] = test: Antibacterial activity against Streptococcus pneumoniae SR26207 clinical isolate assessed as growth inhibition by CLSI broth microdilution method
In short: (§1)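 MIC by CLSI broth microdilution in cation-adjusted Mueller-Hinton broth; S. pneumoniae medium supplemented with 5% lysed horse blood.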

Moraxella catarrhalis [4] = test: Antibacterial activity against Moraxella catarrhalis SR26840 clinical isolate assessed as growth inhibition by CLSI broth microdilution method; in short: as §1
Enterococcus faecium [5] = test: Antibacterial activity against Enterococcus faecium SR7940 clinical isolate assessed as growth inhibition by CLSI broth microdilution method; in short: as §1
Enterococcus faecalis [6] = test: Antibacterial activity against Enterococcus faecalis SR1004 clinical isolate assessed as growth inhibition by CLSI broth microdilution method; in short: as §1
Staphylococcus aureus [7] = test: Antibacterial activity against linezolid-resistant Staphylococcus aureus NRS271 assessed as growth inhibition by CLSI broth microdilution method
In short: (§2)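 MIC by CLSI broth microdilution in cation-adjusted Mueller-Hinton broth. Lowest concentration inhibiting growth taken as MIC.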

Staphylococcus aureus [8] = test: Antibacterial activity against Staphylococcus aureus Smith assessed as growth inhibition by CLSI broth microdilution method; in short: as §1
Staphylococcus aureus [9] = test: Antibacterial activity against Staphylococcus aureus SR20549 clinical isolate assessed as growth inhibition by CLSI broth microdilution method; in short: as §1
Staphylococcus aureus [10] = test: Antibacterial activity against methicillin-resistant Staphylococcus aureus SR3637 assessed as growth inhibition by CLSI broth microdilution method; in short: as §2
Staphylococcus aureus [11] = test: Antibacterial activity against methicillin-resistant Staphylococcus aureus SR3637 infected in JCL/ICR mouse systemic infection model assessed as mortality administered as po measured over 7 days; settings: 168 h
In short: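 Five-week-old male JCL/ICR mice (20–25 g), five per group. Infected intraperitoneally with 0.5 or 1.0 mL bacterial suspension (about 100× LD50). Oral dosing 1 h post-infection. Mortality followed 7 days; ED50 with 95% confidence limits by logit method.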

Haemophilus influenzae [12] = test: Ratio of eperezolid MIC to compound MIC for Haemophilus influenzae SR27914 clinical isolate
Streptococcus pneumoniae [13] = test: Ratio of eperezolid MIC to compound MIC for Streptococcus pneumoniae SR26207 clinical isolate
Moraxella catarrhalis [14] = test: Ratio of eperezolid MIC to compound MIC for Moraxella catarrhalis SR26840 clinical isolate
Enterococcus faecium [15] = test: Ratio of eperezolid MIC to compound MIC for Enterococcus faecium SR7940 clinical isolate
Enterococcus faecalis [16] = test: Ratio of eperezolid MIC to compound MIC for Enterococcus faecalis SR1004 clinical isolate
Staphylococcus aureus [17] = test: Ratio of eperezolid MIC to compound MIC for Staphylococcus aureus Smith
Staphylococcus aureus [18] = test: Ratio of eperezolid MIC to compound MIC for Staphylococcus aureus SR20549 clinical isolate
Moraxella catarrhalis [19] = test: Ratio of linezolid MIC to compound MIC for Moraxella catarrhalis SR26840 clinical isolate
Streptococcus pneumoniae [20] = test: Ratio of linezolid MIC to compound MIC for Streptococcus pneumoniae SR26207 clinical isolate
Haemophilus influenzae [21] = test: Ratio of linezolid MIC to compound MIC for Haemophilus influenzae SR27914 clinical isolate
Enterococcus faecium [22] = test: Ratio of linezolid MIC to compound MIC for Enterococcus faecium SR7940 clinical isolate
Enterococcus faecalis [23] = test: Ratio of linezolid MIC to compound MIC for Enterococcus faecalis SR1004 clinical isolate
Staphylococcus aureus [24] = test: Ratio of linezolid MIC to compound MIC for Staphylococcus aureus Smith
Staphylococcus aureus [25] = test: Ratio of linezolid MIC to compound MIC for Staphylococcus aureus SR20549 clinical isolate

| SMILES | ED50 (Staphylococcus aureus [1]) | MIC (Haemophilus influenzae [2]) | MIC (Streptococcus pneumoniae [3]) | MIC (Moraxella catarrhalis [4]) | MIC (Enterococcus faecium [5]) | MIC (Enterococcus faecalis [6]) | MIC (Staphylococcus aureus [7]) | MIC (Staphylococcus aureus [8]) | MIC (Staphylococcus aureus [9]) | further results |
| --- | --- | --- | --- | --- | --- | --- | --- | --- | --- | --- |
| O=C(CO)N1CCN(c2ccc(N3C[C@H](Cn4ccnn4)OC3=O)cc2F)CCN1 | 0.77 mg/kg | 16 µg/mL (≈ 38.1 µM) | 1 µg/mL (≈ 2.38 µM) | 8 µg/mL (≈ 19.1 µM) | 4 µg/mL (≈ 9.54 µM) | 4 µg/mL (≈ 9.54 µM) | 64 µg/mL (≈ 153 µM) | 4 µg/mL (≈ 9.54 µM) | 2 µg/mL (≈ 4.77 µM) | – |
| CC(=O)NC[C@H]1CN(c2cc(F)c(N3CCNN(C(=O)CO)CC3)c(F)c2)C(=O)O1 | – | 8 µg/mL (≈ 18.7 µM) | 0.25 µg/mL (≈ 0.585 µM) | 4 µg/mL (≈ 9.36 µM) | 4 µg/mL (≈ 9.36 µM) | 2 µg/mL (≈ 4.68 µM) | 16 µg/mL (≈ 37.4 µM) | 1 µg/mL (≈ 2.34 µM) | 1 µg/mL (≈ 2.34 µM) | – |
| O=C(CO)N1CCN(c2c(F)cc(N3C[C@H](CNc4ccon4)OC3=O)cc2F)CCO1 | > 10 mg/kg | 16 µg/mL (≈ 35.3 µM) | 0.25 µg/mL (≈ 0.551 µM) | 4 µg/mL (≈ 8.82 µM) | 1 µg/mL (≈ 2.21 µM) | 0.5 µg/mL (≈ 1.1 µM) | 8 µg/mL (≈ 17.6 µM) | 0.5 µg/mL (≈ 1.1 µM) | 0.25 µg/mL (≈ 0.551 µM) | MIC (Staphylococcus aureus [10]): 0.25 µg/mL (≈ 0.551 µM) |
| O=C1O[C@@H](Cn2ccnn2)CN1c1cc(F)c(N2CCNOCC2)c(F)c1 | – | 8 µg/mL (≈ 21 µM) | 0.5 µg/mL (≈ 1.31 µM) | 4 µg/mL (≈ 10.5 µM) | 1 µg/mL (≈ 2.63 µM) | 2 µg/mL (≈ 5.26 µM) | 16 µg/mL (≈ 42.1 µM) | 2 µg/mL (≈ 5.26 µM) | 1 µg/mL (≈ 2.63 µM) | – |
| COC(=S)NC[C@H]1CN(c2cc(F)c(N3CCNOCC3)c(F)c2)C(=O)O1 | – | 8 µg/mL (≈ 19.9 µM) | 0.125 µg/mL (≈ 0.311 µM) | 1 µg/mL (≈ 2.48 µM) | 0.25 µg/mL (≈ 0.621 µM) | 0.5 µg/mL (≈ 1.24 µM) | 4 µg/mL (≈ 9.94 µM) | 0.5 µg/mL (≈ 1.24 µM) | 0.25 µg/mL (≈ 0.621 µM) | – |
| CC(=S)NC[C@H]1CN(c2cc(F)c(N3CCNN(C(=O)CO)CC3)c(F)c2)C(=O)O1 | 2.95 mg/kg | 2 µg/mL (≈ 4.51 µM) | 0.063 µg/mL (≈ 0.142 µM) | 0.5 µg/mL (≈ 1.13 µM) | 0.125 µg/mL (≈ 0.282 µM) | 0.25 µg/mL (≈ 0.564 µM) | 1 µg/mL (≈ 2.25 µM) | 0.25 µg/mL (≈ 0.564 µM) | 0.125 µg/mL (≈ 0.282 µM) | ED50 (Staphylococcus aureus [11]): 9.83 mg/kg; MIC (Staphylococcus aureus [10]): 0.125 µg/mL (≈ 0.282 µM); Ratio (Haemophilus influenzae [12]): 4; Ratio (Streptococcus pneumoniae [13]): 4; Ratio (Moraxella catarrhalis [14]): 4; Ratio (Enterococcus faecium [15]): 4; Ratio (Enterococcus faecalis [16]): 4; Ratio (Staphylococcus aureus [17]): 4; Ratio (Staphylococcus aureus [18]): 4; Ratio (Moraxella catarrhalis [19]): 4; Ratio (Streptococcus pneumoniae [20]): 4; Ratio (Haemophilus influenzae [21]): 4; Ratio (Enterococcus faecium [22]): 4; Ratio (Enterococcus faecalis [23]): 4; Ratio (Staphylococcus aureus [24]): 4; Ratio (Staphylococcus aureus [25]): 4 |
| COC(=S)NC[C@H]1CN(c2cc(F)c(N3CCON(C(=O)CO)CC3)c(F)c2)C(=O)O1 | – | 4 µg/mL (≈ 8.69 µM) | 0.125 µg/mL (≈ 0.271 µM) | 1 µg/mL (≈ 2.17 µM) | 0.25 µg/mL (≈ 0.543 µM) | 0.5 µg/mL (≈ 1.09 µM) | 2 µg/mL (≈ 4.34 µM) | 0.25 µg/mL (≈ 0.543 µM) | 0.25 µg/mL (≈ 0.543 µM) | Ratio (Haemophilus influenzae [12]): 4; Ratio (Streptococcus pneumoniae [13]): 4; Ratio (Moraxella catarrhalis [14]): 4; Ratio (Enterococcus faecium [15]): 4; Ratio (Enterococcus faecalis [16]): 4; Ratio (Staphylococcus aureus [17]): 4; Ratio (Staphylococcus aureus [18]): 4; Ratio (Moraxella catarrhalis [19]): 4; Ratio (Streptococcus pneumoniae [20]): 4; Ratio (Haemophilus influenzae [21]): 4; Ratio (Enterococcus faecium [22]): 4; Ratio (Enterococcus faecalis [23]): 4; Ratio (Staphylococcus aureus [24]): 4; Ratio (Staphylococcus aureus [25]): 4 |
| CC(=S)NC[C@H]1CN(c2cc(F)c(N3CCNOCC3)c(F)c2)C(=O)O1 | – | 2 µg/mL (≈ 5.18 µM) | 0.063 µg/mL (≈ 0.163 µM) | 1 µg/mL (≈ 2.59 µM) | 0.125 µg/mL (≈ 0.323 µM) | 0.25 µg/mL (≈ 0.647 µM) | 4 µg/mL (≈ 10.4 µM) | 0.25 µg/mL (≈ 0.647 µM) | 0.25 µg/mL (≈ 0.647 µM) | – |
| O=C(CO)N1CCN(c2ccc(N3C[C@H](CNc4ccon4)OC3=O)cc2F)CCN1 | – | 32 µg/mL (≈ 73.7 µM) | 0.5 µg/mL (≈ 1.15 µM) | 16 µg/mL (≈ 36.8 µM) | 2 µg/mL (≈ 4.6 µM) | 2 µg/mL (≈ 4.6 µM) | 64 µg/mL (≈ 147 µM) | 2 µg/mL (≈ 4.6 µM) | 1 µg/mL (≈ 2.3 µM) | – |
